Measured values published in ChEMBL document CHEMBL5104154, “Thiamine analogues as inhibitors of pyruvate dehydrogenase and discovery of a thiamine analogue with non-thiamine related antiplasmodial activity” (RSC Med Chem, 2022).
Blank lines part the entries; values can stand above or below the compound they belong to. Activity calls are given as the source filed them. The calls are words filed in the database; no cut-off is given here.

Key:
[1] = Cytotoxicity against human HFF cells assessed as inhibition of cell proliferation incubated for 96 hrs by SYBR-based fluorescence assay; type: toxicity
How it was run: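 Human foreskin fibroblasts exposed to compounds up to the highest concentration that solubility allowed.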

[2] = tested on: Plasmodium falciparum; assay: Antiplasmodial activity against chloroquine-sensitive Plasmodium falciparum 3D7 assessed as inhibition of parasite proliferation in presence of 2.2 to 220 uM folic acid by SYBR-based fluorescence assay; type: functional, organism-based
[3] = Selectivity index, ratio of IC50 for cytotoxicity against human HFF cells to IC50 for antiplasmodial activity against chloroquine-sensitive Plasmodium falciparum 3D7; type: toxicity, cell-based; conditions: read-out: Ratio IC50
[4] = tested on: Plasmodium falciparum; assay: Antiplasmodial activity against chloroquine-sensitive Plasmodium falciparum 3D7 overexpressing GFP-tagged plasmodium falciparum TPK assessed as inhibition of parasite proliferation in presence of 2.97 uM thiamine by SYBR-based fluorescence assay; type: functional, organism-based
[5] = biological target: T1, Pyruvate decarboxylase (Zymomonas mobilis subsp. mobilis, UniProt P06672); assay: Inhibition of Zymomonas mobilis pyruvate decarboxylase incubated for 3 mins using pyruvate as substrate in presence of TPP by spectrophotometric analysis
T1 sequence (P06672 whole entry): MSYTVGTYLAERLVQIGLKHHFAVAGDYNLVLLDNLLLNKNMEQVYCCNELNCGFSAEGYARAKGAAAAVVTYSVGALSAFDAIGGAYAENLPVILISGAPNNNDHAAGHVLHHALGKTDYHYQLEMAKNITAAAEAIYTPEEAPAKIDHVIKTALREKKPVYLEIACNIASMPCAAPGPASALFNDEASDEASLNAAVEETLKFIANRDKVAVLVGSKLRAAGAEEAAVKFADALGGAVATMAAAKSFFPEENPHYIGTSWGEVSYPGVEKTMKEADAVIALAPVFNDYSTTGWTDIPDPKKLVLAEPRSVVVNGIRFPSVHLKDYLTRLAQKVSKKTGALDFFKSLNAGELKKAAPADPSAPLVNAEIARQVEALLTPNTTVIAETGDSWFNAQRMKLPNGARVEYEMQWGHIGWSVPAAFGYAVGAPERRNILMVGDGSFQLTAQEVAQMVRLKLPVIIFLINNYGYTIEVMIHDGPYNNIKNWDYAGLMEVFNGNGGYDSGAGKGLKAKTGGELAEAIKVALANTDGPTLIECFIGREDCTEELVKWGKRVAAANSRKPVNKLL

Structure (SMILES): Cc1ncc(Cn2cc(CCOC(=O)c3ccccc3)nn2)c(N)n1
IC50 at 96 h [1]: > 200 µM

Structure (SMILES): Cc1ncc(Cn2cc(CCO)nn2)c(NCc2ccc(Br)cc2)n1
IC50 at 96 h [1]: 98 µM

Structure (SMILES): COc1ncnc(NS(=O)(=O)c2ccc(N)cc2)c1OC
Activity [2]: Active

Structure (SMILES): Cc1ncc(Cn2cc(CCOC(=O)c3cccc(Cl)c3)nn2)c(N)n1
selectivity ratio [3]: > 3.2
IC50 at 96 h [1]: > 200 µM

Structure (SMILES): Cc1ncc(C[n+]2csc(CCO)c2C)c(O)n1
Activity [4]: Active

Ki [5]: 3e-05 µM
Structure (SMILES): Cc1ncc(Cn2cc(CCOP(=O)(O)OP(=O)(O)O)nn2)c(N)n1

Ki [5]: 300 µM
Structure (SMILES): Cc1ncc(Cn2cc(CCO)nn2)c(N)n1
